ChEMBL document CHEMBL1124947, “Cationic antiprotozoal drugs. Trypanocidal activity of 2-(4'-formylphenyl)imidazo[1,2-a]pyridinium guanylhydrazones and related derivatives of quaternary heteroaromatic compounds” (J Med Chem, 1990)

Assays:
Assay type in all cases: functional
Mus musculus [1] = assay: Trypanocidal Activity at I.C.E. value 0.30 when administered perorally.
Mus musculus [2] = assay: Trypanocidal Activity at I.C.E. value 0.85 when administered subcutaneously.
Method in brief: (§1)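 Mice, in groups of five per dose, were given a standard inoculum of blood-stage T. rhodesiense that is lethal to all untreated controls, then dosed subcutaneously. Usually 11 dose levels were used (2^n × 0.42 mg/kg).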

Mus musculus [3] = assay: Trypanocidal Activity at I.C.E. value 0.24 when administered perorally.
Mus musculus [4] = assay: Trypanocidal Activity at I.C.E. value 0.75 when administered subcutaneously.; method in brief: as §1
Mus musculus [5] = assay: Trypanocidal Activity at I.C.E. value 0.20 when administered subcutaneously.
Mus musculus [6] = assay: Trypanocidal Activity at I.C.E. value 0.36 when administered perorally.
Mus musculus [7] = assay: Trypanocidal Activity at I.C.E. value 0.72 when administered subcutaneously.; method in brief: as §1
Mus musculus [8] = assay: Trypanocidal Activity at I.C.E. value 0.32 when administered subcutaneously.
Method in brief: (§2)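 Blood-stage T. rhodesiense infection came from a standard inoculum lethal to all untreated mice. Drug was given by subcutaneous injection to groups of five mice. Survival beyond 30 days counted as cure. […] Sub-curative doses scored 0, and data were normalized at each dose.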

Mus musculus [9] = assay: Trypanocidal Activity at I.C.E. value 0.43 when administered perorally.
Mus musculus [10] = assay: Trypanocidal Activity at I.C.E. value 0.70 when administered perorally.
Mus musculus [11] = assay: Trypanocidal Activity at I.C.E. value 0.54 when administered subcutaneously.; method in brief: as §2
[12] = tested on: Trypanosoma brucei rhodesiense; assay: In Vitro measurement of inhibition of leucine uptake in cell culture of Trypanosoma rhodesiense; details: read-out: ID50 (the source's name)
Method in brief: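 Trypanosomes harvested from infected rats, cultured 3 h with several concentrations of drug, usually 0.1–100 µg/mL. Radiolabeled L-leucine uptake measured. ID50 is the concentration in µg/mL giving 50% inhibition of incorporation.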

[13] = tested on: Trypanosoma brucei rhodesiense; assay: In Vitro measurement of inhibition of thymidine uptake in cell culture of Trypanosoma rhodesiense; details: read-out: ID50 (the source's name)
Method in brief: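 Parasites harvested from infected rats and incubated 3 h across a drug concentration series, usually 0.1–100 µg/mL. Incorporation of radiolabeled thymidine measured. ID50 is the concentration (µg/mL) producing 50% inhibition.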

Mus musculus [14] = assay: Trypanocidal Activity at I.C.E. value 0.56 when administered subcutaneously.; method in brief: as §1
Mus musculus [15] = assay: Trypanocidal Activity at I.C.E. value 0.81 when administered subcutaneously.; method in brief: as §1
Mus musculus [16] = assay: Trypanocidal Activity at I.C.E. value 0.61 when administered perorally.

Work on `Cc1ccc(S(=O)(=O)O)cc1.Cc1ccc(S(=O)(=O)[O-])cc1.Cc1cccc2n1cc(/C=C/c1ccc(/C=N/NC(=N)N)cc1)[n+]2C` yielded a CD50 (Mus musculus [1]) of 53 mg/kg and a CD50 (Mus musculus [2]) of 0.4 mg/kg.
Work on `Br.Cc1cccc2n1cc(COc1ccc(/C=N/NC(=N)N3CCCC3)cc1)[n+]2C.[Br-]` yielded a CD50 (Mus musculus [3]) of 53 mg/kg and a CD50 (Mus musculus [4]) of 0.4 mg/kg.
`Br.CN(C)C(=N)N/N=C/c1ccc(-c2c([N+](=O)[O-])n3ccccc3[n+]2C)cc1.[Br-]` gave a CD50 (Mus musculus [5]) of 0.8 mg/kg and a CD50 (Mus musculus [6]) of 53 mg/kg.
With `Br.C[n+]1c(/C=C/c2ccc(/C=N/NC(=N)NO)cc2)cn2ccccc21.[Br-]` the CD50 (Mus musculus [7]) was 0.2 mg/kg.
`Br.C[n+]1c(-c2ccc(/C=N/NC(=N)N)cc2)c(Br)n2ccccc21.[Br-]` showed a CD50 (Mus musculus [8]) of 1.6 mg/kg and a CD50 (Mus musculus [9]) of 26 mg/kg.
Molecule `Br.C[n+]1c(-c2ccc(/C=N/NC(=N)N3CCCC3)cc2)cn2ccsc21.[Br-]` has a CD50 (Mus musculus [10]) of 3.3 mg/kg and a CD50 (Mus musculus [11]) of 0.1 mg/kg.
`CN(C)C(=N)N/N=C/c1ccc(-c2cn3ccsc3[n+]2C)cc1.I.[I-]` showed an IC50 [12] of 1 µg/mL, an IC50 [13] of 1 µg/mL and a CD50 (Mus musculus [14]) of 0.2 mg/kg.
For `Br.Cc1ccc2n(c1)cc(COc1ccc(/C=N/NC(=N)N)cc1)[n+]2C.[Br-]`, the CD50 (Mus musculus [15]) was 0.2 mg/kg and the CD50 (Mus musculus [16]) was 6.6 mg/kg.
